Data from ChEMBL document CHEMBL1128698, “5-Arylthio-substituted 2-amino-4-oxo-6-methylpyrrolo[2,3-d]pyrimidine antifolates as thymidylate synthase inhibitors and antitumor agents” (J Med Chem, 1995).

Tests used:
Dihydrofolate reductase [1] = target: Dihydrofolate reductase (Lactobacillus casei, UniProt P00381); test: Inhibitory activity against dihydro folate reductase from Lactobacillus casei; parameters: species or system Lacticaseibacillus casei
Thymidylate synthase [2] = target: Thymidylate synthase (Homo sapiens, UniProt P04818); test: Inhibitory activity against thymidylate Synthase from human recombinant sources
Dihydrofolate reductase [3] = target: T1, Dihydrofolate reductase (Homo sapiens, UniProt P00374); test: Inhibitory activity against dihydro folate reductase from human recombinant sources
T1 sequence (P00374 whole entry): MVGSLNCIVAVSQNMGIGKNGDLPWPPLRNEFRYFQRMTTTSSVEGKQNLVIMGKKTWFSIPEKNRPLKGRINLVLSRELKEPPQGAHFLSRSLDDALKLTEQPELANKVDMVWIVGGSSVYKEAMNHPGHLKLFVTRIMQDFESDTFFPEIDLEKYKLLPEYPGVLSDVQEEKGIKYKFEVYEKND

Thymidylate synthase [4] = target: T2, Thymidylate synthase (Lactobacillus casei, UniProt P00469); test: Inhibitory activity against thymidylate Synthase from Lactobacillus casei; parameters: species or system Lacticaseibacillus casei
T2 sequence (P00469 whole entry): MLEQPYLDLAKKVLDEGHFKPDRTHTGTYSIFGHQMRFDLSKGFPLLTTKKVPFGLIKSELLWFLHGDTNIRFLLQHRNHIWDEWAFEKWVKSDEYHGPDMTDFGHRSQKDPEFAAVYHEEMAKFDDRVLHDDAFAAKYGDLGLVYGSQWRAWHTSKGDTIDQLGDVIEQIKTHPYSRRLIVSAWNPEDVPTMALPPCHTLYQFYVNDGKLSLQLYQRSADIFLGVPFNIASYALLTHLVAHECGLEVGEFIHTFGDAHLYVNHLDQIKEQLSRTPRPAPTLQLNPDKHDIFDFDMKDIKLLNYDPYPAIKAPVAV

FaDu [5] = test: Protection against the growth inhibition against Human squamous cell line(Fadu); assay type: functional; parameters: scale not given: the % may be the effect or the level left
FaDu [6] = test: Growth inhibition against Human squamous cell line(Fadu); assay type: functional, cell-based
Procedure, shortened: (§1)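 Continuous drug exposure growth assay. CCRF-CEM and its MTX-resistant subline R30dm (1% of parental FPGS activity) cultured as previously reported; A253 and FaDu squamous carcinoma monolayers subcultured in RPMI 1640/10% fetal calf serum. EC50 read visually from plots of percent control growth against log drug concentration. Averages ± range for n = 2, ± SD for n ≥ 3.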

A253 cell line = test: Growth inhibition against Human squamous cell line(A 253); assay type: functional, cell-based; procedure, shortened: as §1
FaDu [7] = test: Protection by 50 uM against the Growth inhibition against Human squamous cell line(Fadu); assay type: functional; parameters: scale not given: the % may be the effect or the level left
CCRF-CEM [8] = test: Growth inhibition against Human leukemic cell line (Methotrexate resistant CCRF-CEM); assay type: functional, cell-based; procedure, shortened: as §1
FaDu [9] = test: Protection by 40 uM against the Growth inhibition against Human squamous cell line(Fadu), in the presence of 40 uM thymidine; assay type: functional; parameters: scale not given: the % may be the effect or the level left
CCRF-CEM [10] = test: Growth inhibition against Human leukemic cell line(CCRF-CEM); assay type: functional, cell-based; procedure, shortened: as §1
Dihydrofolate reductase [11] = target: T1, Dihydrofolate reductase; test: Inhibitory activity against dihydro folate reductase from human CCRF-CEM leukemic cell line
FaDu [12] = test: Protection by 50 uM+40 uM against Growth inhibition against Human squamous cell line(Fadu), in the presence of 50 uM hypoxanthine +40 uM thymidine; assay type: functional; parameters: scale not given: the % may be the effect or the level left
FaDu [13] = test: Protection by 10 uM LV against the growth inhibition against Human squamous cell line(Fadu); assay type: functional; parameters: scale not given: the % may be the effect or the level left
CCRF-CEM [14] = test: Growth inhibition against Human leukemic cell line(CCRF-CEM) during continuous exposure

Sequence of Dihydrofolate reductase (Lactobacillus casei, UniProt P00381) (P00381 whole entry): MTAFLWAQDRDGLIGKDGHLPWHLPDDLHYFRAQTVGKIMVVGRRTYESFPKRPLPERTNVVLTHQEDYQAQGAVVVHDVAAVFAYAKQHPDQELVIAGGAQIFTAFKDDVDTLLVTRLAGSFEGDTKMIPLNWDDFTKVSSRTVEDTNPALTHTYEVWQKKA
Sequence of Thymidylate synthase (Homo sapiens, UniProt P04818) (P04818 whole entry): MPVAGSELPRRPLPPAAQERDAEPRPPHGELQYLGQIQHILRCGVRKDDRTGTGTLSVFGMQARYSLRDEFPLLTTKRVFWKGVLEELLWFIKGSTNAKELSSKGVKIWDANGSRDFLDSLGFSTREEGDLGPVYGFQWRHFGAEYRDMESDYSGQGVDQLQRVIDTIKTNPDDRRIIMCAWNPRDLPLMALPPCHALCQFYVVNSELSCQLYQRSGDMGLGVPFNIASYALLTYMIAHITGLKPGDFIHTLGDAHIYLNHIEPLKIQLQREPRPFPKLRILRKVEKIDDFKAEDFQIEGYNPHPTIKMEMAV

| EC50 (CCRF-CEM [14]) [nM] | Compound | IC50 (Dihydrofolate reductase [1]) [nM] | IC50 (Thymidylate synthase [2]) [nM] | IC50 (Dihydrofolate reductase [3]) [nM] | IC50 (Thymidylate synthase [4]) [nM] | Control (FaDu [5]) [%] | EC50 (FaDu [6]) [nM] | EC50 (A253 cell line) [nM] | Control (FaDu [7]) [%] | EC50 (CCRF-CEM [8]) [nM] | Control (FaDu [9]) [%] | EC50 (CCRF-CEM [10]) [nM] | IC50 (Dihydrofolate reductase [11]) [nM] | Control (FaDu [12]) [%] | Control (FaDu [13]) [%] |
| --- | --- | --- | --- | --- | --- | --- | --- | --- | --- | --- | --- | --- | --- | --- | --- |
|  | CC1=C(Sc2ccncc2)C2C(=O)NC(N)=NC2N1 (centres undefined) | > 69000 | 340 | > 69000 | 100000 |  |  |  |  |  |  |  |  |  |  |
|  | CC1=C(Sc2ccc(C(=O)NC(CCC(=O)O)C(=O)O)cc2)C2C(=O)NC(N)=NC2N1 (centres undefined) | 2200 |  | 2200 | 21 | 5 | 530 | 3000 | 4 | 810 | 83 | 450 | 124 | 78 | 7 |
| 720 | C#CCN(Cc1ccc2[nH]c(N)nc(=O)c2c1)c1ccc(C(=O)NC(CCC(=O)O)C(=O)O)cc1 (centres undefined) |  |  |  |  |  |  |  |  |  |  |  |  |  |  |
|  | CN(Cc1cnc2nc(N)nc(N)c2n1)c1ccc(C(=O)N[C@@H](CCC(=O)O)C(=O)O)cc1 [METHOTREXATE] |  |  |  |  | 2 |  | 13 | 18 |  | 11 |  |  | 95 | 114 |
